Screens as filed in PubChem BioAssay.
Rin1 Abl inh: inhibitors of Rin1-Abl protein binding, primary screen, biochemical, TR-FRET | Tyrosine-protein kinase ABL1 (Homo sapiens) + Ras and Rab interactor 1 (Homo sapiens), … | inhibition, % at 7.35 µM | hit rate 0.4% among 360,000 | AID 588664, 2011; in the data active means inhibition above about 5%, passing the limit was not always enough
UCH37 inh: inhibitors of human UCH37 deubiquitinase, primary screen, biochemical, Ub-AMC cleavage, fluorescence; hit rate 0.33% among 330,000; purified proteasome/UCH37; Ubiquitin carboxyl-terminal hydrolase isozyme L5 (Homo sapiens), Q9Y5K5; inhibition, % (concentration not given with the values); AID 588478, 2011;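 active means mean inhibition over replicate wells above about 20%, limit read from the data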;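 further: 0% = compound-free wells with enzyme and 100% = wells lacking proteasome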
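Material: human UCH37 enzyme supplied as purified proteasome complex / Amount: 0.15 nM proteasome as dispensed / Buffer or medium: pH 7.4 Tris-HCl (50 mM) with ovalbumin, ATP-MgCl2, DTT / Times: preincubation 30 min, reaction 25 min, room temperature / Technique: AMC fluorescence from Ub-AMC cleavage, excitation 355 nm, emission 460 nm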
TbMetRS inhib: T. brucei MetRS inhibitors, primary screen, biochemical, luminescence. purified T. brucei MetRS, ATP depletion, Kinase-Glo luminescence. methionyl-tRNA synthetase (Trypanosoma brucei brucei). inhibition, % at 11.9 µM. hit rate 0.4% among 360,000;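 active means inhibition above a per-plate cutoff of the control wells' mean inhibition plus 3 SD, cut at about 5.5% in these data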;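 further: 0% = DMSO wells median and 100% = median of wells with control inhibitor compound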
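Measured by: Kinase-Glo luciferase luminescence reporting remaining unconsumed ATP. Material: purified T. brucei MetRS enzyme. Doses: 11.9 µM compound single dose, 0.9% DMSO. Medium: HEPES buffer containing pyrophosphatase, BSA, spermine, DTT. Times: 15 min preincubation, 2 h reaction, all 25 °C. Reagent: methionine, ATP and bulk E. coli tRNA.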
ATG4B inhibitor: ATG4B protease inhibitors, primary screen, biochemical, fluorescence, uHTS; Cysteine protease ATG4B (Homo sapiens), Q9Y4P1; ATG4B cleavage of LC3-PLA2, NBD-HPC fluorescence, 1 h; inhibition, % at 8.33 µM; hit rate 0.51% among 340,000; in the data active means inhibition above about 40%
Rin1-Abl confirm: Rin1-Abl binding inhibitor retest, confirmation, biochemical, TR-FRET; shares compounds with Rin1 Abl inh; hit rate 49% among 1,300; inhibition, % at 7.35 µM; AID 602124, 2011; purified proteins
GFP quench: GFP fluorescence inhibitors and quenchers, artefact control for Rin1-Abl interaction inhibitor project, biochemical | hit rate 8.5% among 1,300 | shares compounds with Rin1 Abl inh | inhibition, % at 6.75 µM | inhibitors/quenchers counterscreen;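 further: ABL1-eGFP fusion protein alone without its partner RIN1-SBP; 0% = protein with vehicle and 100% = wells lacking protein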
TbMetRS confirm: T. brucei MetRS inhibitors, confirmation, biochemical, luminescence; hit rate 93% among 1,400; T. brucei MetRS enzyme, luminescence (ATP depletion); AID 624412, 2012; shares compounds with TbMetRS inhib; inhibition, % at 11.9 µM; in the data active means inhibition above about 7%
Jurkat tox: Jurkat T cell cytotoxicity, cytotoxicity control for T. brucei MetRS inhibitor project, luminescence, high throughput | AID 624413, 2012 | inhibition, % at 8.3 µM | shares compounds with TbMetRS inhib | hit rate 12% among 1,400 | Jurkat cells viability, ATP luminescence; in the data active means inhibition above about 15%;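 further: 0% = vehicle and 100% = reference inhibitor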
TbMetRS FP orth: T. brucei MetRS inhibitors, orthogonal assay for T. brucei MetRS inhibitor project, biochemical, fluorescence polarization | shares compounds with TbMetRS inhib | purified T. brucei MetRS | inhibition, % at 11.9 µM | hit rate 44% among 1,400; in the data active means inhibition above about 17%;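 further: 0% = vehicle wells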
An asterisk follows results filed as active; nt = no result shown. An excerpt weighted towards active compounds, which were near 1.4% of everything screened. Unless noted, no stated cut-off is given here; in the data, active means inhibition above about 6.5%; inactive means the rest.

SMILES	Rin1 Abl inh	UCH37 inh	TbMetRS inhib	ATG4B inhibitor	TbMetRS confirm	Jurkat tox	TbMetRS FP orth	others
Cc1[nH]n(-c2ccccc2)c(=O)c1C(=O)c1ccccc1	-4	8	0	7	nt	nt	nt
CCNC(=O)C1(C)CCCN(Cc2cc(-c3ccccc3)n(C)n2)C1 (stereo not given)	-3	nt	0	nt	nt	nt	nt
NC(=NCc1ccccc1)NN=Cc1ccnc2ccccc12	-12	nt	7.1*	nt	10*	12	7
CC(=O)Nc1ccc(NC(=O)C(C)OC(=O)CNC(=O)c2cccs2)cc1 (stereo not given)	3	5	0	1	nt	nt	nt
O=C1CC(=O)N(Cc2cccs2)C(=O)N1	-3	5	0	0	nt	nt	nt
O=C(COc1ccc(F)c(Cl)c1)N1CCN(c2ccccn2)CC1	3	0	0	1	nt	nt	nt
Brc1ccc(-c2nnc3sc(CNCc4ccc5c(c4)OCO5)cn23)cc1	-21	4	33*	-10	48*	2	25*
N=c1sccn1CC(=O)NCc1ccc(Cl)cc1Cl	0	4	29*	-2	51*	0	17
Oc1ccccc1C=NNc1ccccc1	nt	3	nt	nt	nt	nt	nt
Cc1ccc(-n2c(SCC(=O)OC(C)C)nnc2-c2ccccn2)cc1	0	0	1	4	nt	nt	nt
N#Cc1c(N)n(C2OC(CO)C(O)C2O)c2ncnc(N)c12 (stereo not given)	2	nt	7.8*	3	30*	97*	10
COc1cc(/C=C2/C(=O)NN(c3ccc(F)cc3)C2=O)cc(Cl)c1O	-3	13	0	2	nt	nt	nt
COc1ccc(NC(=S)N2CCN(C(=O)c3ccco3)CC2)cc1OC	3	4	-1	0	nt	nt	nt
Cc1cccc(NC(=O)c2ccc(-n3cncn3)c([N+](=O)[O-])c2)c1	-2	5	20*	2	57*	-1	29*
Cc1ccsc1C(=O)OCc1nc2ccsc2c(=O)[nH]1	1	1	0	-14	nt	nt	nt
COc1ccc(CCNC(=O)CCc2nc3ccccc3[nH]2)cc1OC	-1	2	8.3*	6	11*	2	6
CN(CCc1ccccc1)C(=O)c1ccc(NC(=O)Cc2cccc(NC(=O)C3CCN(C(=O)C4CCC4)CC3)c2)cc1	-3	4	1	-9	nt	nt	nt
Cc1ccc(NC(=O)c2ccc(OCC3CCCO3)cc2)c(C)c1 (stereo not given)	2	-1	1	8	nt	nt	nt
CC(=O)c1ccc(Nc2ccc([N+](=O)[O-])c3nonc23)cc1	-18	8	1	1	nt	nt	nt
CCCc1cc(CN2CCOCC2)c(O)c(CN2CCOCC2)c1O	0	nt	0	7	nt	nt	nt
Oc1ccc(/C=N/Nc2ccnc3cc(Cl)ccc23)cc1O	11*	nt	5.6*	22	13*	77*	26*	Rin1-Abl confirm=6;GFP quench=3
Cc1c(C(=O)OC(C)C)[nH]c2c1C(=O)CCC2	3	1	-1	-6	nt	nt	nt
CCN1/C(=C\C(=S)Nc2ccccc2)Sc2ccccc21	0	6	0	-3	nt	nt	nt
CCOC(=O)C(/C=C(\C#N)C(=O)OCC)=C(/N)N1CCN(c2ccccc2)CC1	-3	8	40*	-4	58*	1	28*
Cc1[nH]n(-c2ccccc2)c(=O)c1C(c1ccc(O)c([N+](=O)[O-])c1)c1c(C)[nH]n(-c2ccccc2)c1=O	13*	7	13*	6	1	1	2	Rin1-Abl confirm=-4;GFP quench=4
SMILES	Rin1 Abl inh	UCH37 inh	TbMetRS inhib	ATG4B inhibitor	TbMetRS confirm	Jurkat tox	TbMetRS FP orth	others
Cn1c(CC(=O)Nc2ccccc2F)nnc1SCC(=O)NC1CCCCC1	2	2	79*	-2	0	4	0
C=CCOc1c(Br)cc(C2NC(=O)NC(C)=C2C(C)=O)cc1OCC (stereo not given)	1	2	7.0*	6	15*	-7	7
COc1ccc(CCC(=O)NCCc2nc3ccccc3[nH]2)cc1	6.0*	3	9.4*	3	16*	-4	1	Rin1-Abl confirm=-2;GFP quench=-1
O=C(CNC(=O)c1cccc(OC(F)F)c1)Nc1ccc(Cl)cc1	1	-1	51*	-6	70*	2	32*
COc1ccc(NC(=O)c2ccccc2Oc2ccccc2)cc1	-3	1	-1	5	nt	nt	nt
O=C(NCc1cc(C(F)(F)F)ccc1F)C1CCC(=O)N(C2CCCCCC2)C1 (stereo not given)	2	3	0	29	nt	nt	nt
O=C1CC(SCc2nc3ccccc3[nH]2)C(=O)N1c1cccc(Cl)c1 (stereo not given)	-5	-4	80*	-4	91*	-1	61*
COc1ccc(/C=N/NC(=O)c2cc(O)c(O)c(O)c2)cc1Cn1cc([N+](=O)[O-])cn1	29*	nt	5.6*	-2	13*	2	9	Rin1-Abl confirm=29*;GFP quench=11*
O=C(NCCc1ccccc1F)C(=O)Nc1nccs1	1	-14	-1	-1	nt	nt	nt
C[C@H](O)[C@@H]1C(=O)N2CCc3c([nH]c4ccccc34)[C@@H]2C[C@@H]1N(C)C(=O)Nc1cc(Cl)cc(Cl)c1	0	nt	71*	nt	91*	18*	70*
CCOC(=O)CCSc1nc(C)c2cc(C)ccc2n1	-5	-7	-1	-11	nt	nt	nt
O=c1cc(Cl)[nH]c(=O)n1Cc1ccccc1	1	2	2	-3	nt	nt	nt
COc1ccc(Nc2nc(Nc3ccc(OC)cc3)nc(-n3[nH]c(=O)c(C)c3C)n2)cc1	-1	5	0	-10	nt	nt	nt
Brc1ccc2[nH]c3c(NCc4ccccn4)ncnc3c2c1	-11	1	83*	17	88*	3	79*
Clc1ccc(CN2CCC(c3nc4ccc(Cl)cc4[nH]3)CC2)cc1	-1	6	8.4*	12	17*	21*	0
CCOc1ccccc1C1C(C(N)=O)=C(C)Nc2nc(-c3ccccc3Cl)nn21 (stereo not given)	2	-3	-1	-5	nt	nt	nt
CC(/C=N/O)Cc1ccc2c(c1)OCO2 (stereo not given)	2	nt	-1	-7	nt	nt	nt
